Measured values gathered from unrelated publications.
Compare with care: the assays were run in different laboratories.
Cell line: MCF7
Read-out: cell growth or viability

| SMILES | technique | tested at | time | quantity | result |
| --- | --- | --- | --- | --- | --- |
| COc1cc(C(CC(=O)c2ccc([N+](=O)[O-])cc2)NCCc2ccc(O)c(O)c2)ccc1O (centres unmarked) | MTT | – | – | TGI | 0.29 µM |
| COc1cccc2c1C(=O)c1c(O)c3c(c(O)c1C2=O)C[C@@](O)(C(=O)CO)C[C@@H]3O[C@H]1C[C@H](N)[C@H](O)[C@H](C)O1 | MTT | – | 48 h | IC50 | 90 nM |
| COc1ccc(C(=O)/C=C/c2ccccc2Br)cc1S(N)(=O)=O | SRB | 10 µM | – | inhibition | 171% |
| CCOCCOCCOCCNC(=S)NCCCC[C@H](NS(C)(=O)=O)C(=O)N[C@@H](C)C(=O)N[C@@H](CCCNC(=N)N)C(N)=O | MTT | – | 72 h | EC50 | > 100 µM |
| C[C@]12CC[C@@H]3c4ccc(O)cc4CC[C@H]3[C@@H]1CC[C@@H]2O | ATP luminescence | – | 72 h | EC90 | 53.5 µM |
| CCCCCCCCCCCCNC(=S)NCCCC[C@H](NC(=O)OCc1ccccc1)C(=O)N[C@@H](C)C(=O)N[C@@H](CCCNC(=N)N)C(N)=O | MTT | – | 72 h | EC50 | 64.7 to 76.6 µM |
| COc1ccc(C(=O)/C=C/c2cccc(Cl)c2)cc1S(N)(=O)=O | SRB | 10 µM | – | inhibition | 167% |
| COc1ccc(-c2c(Cc3ccccc3)[nH]c(=NC(=O)c3ccccc3F)n2C)cc1 | – | – | – | EC50 | 1.4 µM |
| CCCCCCCCCCCCNC(=S)NCCCC[C@H](NS(C)(=O)=O)C(=O)N[C@H](C)C(=O)N[C@@H](CCCNC(=N)N)C(=O)N1CCOCC1 | MTT | – | 72 h | EC50 | 64.7 to 93.7 µM |
| COc1ccc(C(=O)/C=C/c2cccc(Br)c2)cc1S(N)(=O)=O | SRB | 10 µM | – | inhibition | 177% |
| COc1cc(C(CC(N)=O)NCCc2ccc(O)c(O)c2)ccc1O (centres unmarked) | MTT | – | – | TGI | 52 µM |
| COc1cc(CNC(=O)CCCC/C=C/C(C)C)ccc1O | SRB | 10 µM | – | inhibition | 24% |
| COc1ccc(C(=O)/C=C/c2cccnc2)cc1S(N)(=O)=O | SRB | 10 µM | – | inhibition | 93% |
| COc1cc(C(CC(C)=O)NCCc2ccc(O)c(O)c2)ccc1O (centres unmarked) | MTT | – | – | TGI | 46.2 µM |
| CCCCCCCC(=O)NCC(=O)OC | MTT | 10 µM | 48 h | inhibition | 45% |
| COc1cccc2c1C(=O)c1c(O)c3c(c(O)c1C2=O)C[C@@](O)(C(=O)CO)C[C@@H]3O[C@H]1C[C@H](N)[C@H](O)[C@H](C)O1 | MTT | – | – | TGI | 0.21 µM |
| COc1ccc(C(=O)/C=C/c2ccc3c(c2)OC(F)(F)O3)cc1S(N)(=O)=O | SRB | 10 µM | – | inhibition | 7% |
